H69AR growth 86K: growth inhibitors of human H69AR lung tumor cells; H69AR lung tumor viability, ATP luminescence, 72 h; stronger effect = lower value; viability, % at 10 µM; hit rate 6% among 85,000;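 active = viability at or below 40%; inactive = viability above 40%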;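 note: multidrug resistant small cell line overexpressing MRP-1 efflux transporter; 100% = mean luminescence of untreated control wells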
Pyk2 oligo antag: Pyk2 (human) oligomerization antagonism. z-score (the deposit names both 25 µM and 10 µM). hit rate 0.83% among 99,000. Q293 cells, Pyk2 FERM NanoBiT luminescence; stronger effect = lower value. Q14289. AID 1347419;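 active = Z-score of -3 or lower, scaled per plate to the spread of control and sample wells; inactive = z-score above -3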;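 note: negative z-score means lost luminescence so less FERM oligomerization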
Target sequence (Q14289 whole entry, looked up): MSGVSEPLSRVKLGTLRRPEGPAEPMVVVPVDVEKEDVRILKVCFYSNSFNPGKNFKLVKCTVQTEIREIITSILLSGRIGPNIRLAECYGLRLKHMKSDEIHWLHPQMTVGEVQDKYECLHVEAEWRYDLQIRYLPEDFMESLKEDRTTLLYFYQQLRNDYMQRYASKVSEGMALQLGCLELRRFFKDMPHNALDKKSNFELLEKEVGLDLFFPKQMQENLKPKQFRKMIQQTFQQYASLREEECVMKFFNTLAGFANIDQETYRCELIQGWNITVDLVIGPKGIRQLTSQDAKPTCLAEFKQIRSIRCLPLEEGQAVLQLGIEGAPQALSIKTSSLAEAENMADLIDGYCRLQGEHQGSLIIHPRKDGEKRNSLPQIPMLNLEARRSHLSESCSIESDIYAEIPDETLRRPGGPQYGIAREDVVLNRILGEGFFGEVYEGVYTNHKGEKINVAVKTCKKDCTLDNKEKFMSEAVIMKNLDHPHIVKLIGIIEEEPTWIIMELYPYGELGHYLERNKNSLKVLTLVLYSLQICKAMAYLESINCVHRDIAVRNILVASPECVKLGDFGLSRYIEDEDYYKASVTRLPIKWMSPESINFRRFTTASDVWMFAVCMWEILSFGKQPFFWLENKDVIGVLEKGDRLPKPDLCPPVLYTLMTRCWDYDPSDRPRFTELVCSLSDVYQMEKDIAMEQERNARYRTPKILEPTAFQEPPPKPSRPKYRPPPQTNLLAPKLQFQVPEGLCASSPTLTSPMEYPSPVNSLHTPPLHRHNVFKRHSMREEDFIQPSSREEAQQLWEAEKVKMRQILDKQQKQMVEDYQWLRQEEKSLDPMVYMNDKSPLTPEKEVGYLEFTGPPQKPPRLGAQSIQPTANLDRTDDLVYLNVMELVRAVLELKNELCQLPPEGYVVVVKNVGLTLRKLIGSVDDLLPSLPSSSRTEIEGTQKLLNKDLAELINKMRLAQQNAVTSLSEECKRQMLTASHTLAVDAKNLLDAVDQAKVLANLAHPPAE
Fibroblast inh: blocks proliferation of human lung fibroblasts | hit rate 1.1% among 85,000 | LL 47 human lung fibroblast viability, ATP luminescence; stronger effect = lower value | viability, % at 10 µM;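 active = viability at or below 50% in the single dose screen; inactive = viability above 50%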;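 note: compound exposure lasted 72 h before the ATP readout; 100% = median luminescence of untreated cell-only wells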
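Test system: LL 47 human lung fibroblasts; Quantity: 1,150 cells/well; Buffer or medium: IMEM plus 15% FBS; Dosing: tenfold compound dosing solution, DMSO at 0.1%; Timing: overnight cell rest, 72 h compound treatment at 37 °C; Detection: ATP-based CellTiter-Glo luminescent readout; Read-out basis: viability percentage against median untreated-cell control; Controls: cell-only wells, no compound.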
PTEN del growth: PTEN-deleted cell growth suppression. viability, % at 10 µM. hit rate 1.2% among 140,000. HCT116 PTEN-null viability, CellTiter-Glo, 60 h; stronger effect = lower value;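 active = viability at or below a set limit, 4 SD under the median of all tested compounds, cut at about 3.7% in these data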;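 note: PTEN knockout HCT116 line with beta catenin targeted HCT116 as companion control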
bCat KO growth: beta-catenin-lacking colon tumor cell growth suppression. HCT116 beta-catenin knockout viability, CellTiter-Glo, 60 h; stronger effect = lower value. viability, % at 10 µM. hit rate 1.5% among 140,000. AID 818;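 active = viability at or under a set limit, the compound median less 4 SD, cut at about 6% in these data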;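 note: 0% = Hyamine 1622 control at 20 µM and 100% = untreated cell control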
HUVEC inhibit: human endothelial cell proliferation inhibition; HUVEC proliferation, CellTiter-Glo luminescence, 72 h; stronger effect = lower value; viability, % at 10 µM (by protocol); hit rate 1.1% among 86,000; AID 648;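 active = viability at or below 30%; inactive = viability above 30%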;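 note: 100% = median luminescence of DMSO-only cell control wells on each plate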
The depositor's hits bear a star; . = no result given. Shown is part of a subset that was picked to be rich in hits.

SMILES	H69AR growth 86K	Pyk2 oligo antag	Fibroblast inh	PTEN del growth	bCat KO growth	HUVEC inhibit
Cc1[nH]nc2c1C(c1cc(Br)cs1)C(C#N)=C(N)O2 (stereo not drawn)	.	.	.	2.1*	2.0*	.
COc1ccc2c(c1)c(=O)oc1cc(OCC(=O)NC3CCCCC3)ccc12	19.1*	1.13	105.0	79.8	94.7	66.2
COc1cc2ccccc2cc1-c1nnc(COc2ccccc2)o1	98.8	.	98.4	88.3	89.8	62.5
O=C(CCl)N1N=C(c2ccco2)CC1c1cccs1 (stereo not drawn)	.	0.38	.	1.9*	3.2*	.
CCOc1ccccc1C(=O)Nc1cccc(-c2nnc(-c3ccccc3)o2)c1	8.7*	-0.37	87.0	63.0	63.1	48.0
O=C(CN1CCN(S(=O)(=O)c2ccc(F)cc2)CC1)Nc1ccc(Cl)c(C(F)(F)F)c1	9.0*	0.04	87.6	45.6	61.7	70.9
CCCc1cc2c(=O)c(-c3ccc4c(c3)OCCO4)coc2cc1OS(C)(=O)=O	.	.	.	47.4	55.2	.
Cc1nn(C)c(C)c1/C=C1/SC(=S)NC1=O	.	1.59	.	94.5	102.3	.
O=C(CCn1nnc(-c2cccs2)n1)NC1CCCCC1	99.4	-0.54	102.5	92.0	91.7	101.6
Cc1nc(Nc2nc(-c3ccccc3)cc(=O)[nH]2)nc2ccccc12	14.3*	-2.95	13.2*	.	.	5.0*
Cc1cc(NC(=O)CSc2nc(C(C)C)nc3sc4c(c23)CCCC4)no1	5.6*	-1.35	18.1*	70.6	66.1	60.4
CCOc1ccc(S(=O)(=O)N2CCN(C(=O)c3cc4c(s3)CCCC4)CC2)cc1	.	-0.82	.	74.6	71.1	.
O=C(Nc1cc(N2CCOCC2)ncn1)Nc1cccc2ccccc12	32.5*	-0.27	96.6	51.5	53.1	74.8
CCc1ccc(NC(=O)C(C)OC(=O)c2cccc(S(=O)(=O)N3CCc4ccccc4C3)c2)cc1 (stereo not drawn)	.	.	.	79.2	78.1	.
CCOc1ccccc1NC(=O)C(=O)/C=C(\O)c1cc(OC)ccc1OC	8.4*	-0.31	81.4	86.1	76.7	70.7
COc1ccc(CCNc2nnc(Sc3nnnn3-c3ccccc3)s2)cc1OC	29.0*	-0.77	55.6	22.0	13.5	41.5
Cc1sc2nc(CN3CCCCC3)nc(Cl)c2c1C	.	.	.	5.2	5.4*	.
C=CCOc1c(Br)cc(CNc2ccc(NC(=O)C(C)C)c(OC)c2)cc1OCC	.	.	.	20.9	19.6	.
CCCCOCCCn1cnc2c([nH]c3cc(OC)ccc32)c1=O	79.9	2.09	101.5	88.2	94.8	101.3
O=C(Nc1ccccc1-c1nc2ccccc2s1)c1cccnc1Cl	.	-0.51	.	80.5	72.0	.
Cc1nc2ccc(S(=O)(=O)NC(C(=O)Nc3nc4ccc(Cl)cc4s3)C(C)C)cc2s1 (stereo not drawn)	30.5*	.	96.4	53.5	48.8	96.3
Cc1ccccc1NCc1ccc(O)c2ncccc12	71.5	-0.92	93.0	11.0	12.0	84.3
O=C1c2ccccc2NC(c2ccc(O)cc2)N1Cc1ccco1 (stereo not drawn)	107.0	-0.64	109.0	96.1	102.9	99.1
COc1cc(N2CCOCC2)ncn1	97.3	0.73	107.8	89.8	94.8	83.5
O=C(CSCCN1C(=O)c2ccccc2C1=O)Nc1ccc2ccccc2c1	.	.	.	96.8	92.6	.
SMILES	H69AR growth 86K	Pyk2 oligo antag	Fibroblast inh	PTEN del growth	bCat KO growth	HUVEC inhibit
Cc1ccc2cc(C#N)c(SCc3nnc(-c4ccccc4[N+](=O)[O-])o3)nc2c1	.	.	.	1.2*	1.4*	.
CN(C)c1cccc(C(=O)OCC(=O)Nc2nccs2)c1	.	.	.	97.0	92.2	.
CCN(CC)C(NC(=O)c1ccccc1)C(=O)c1ccccc1 (stereo not drawn)	102.3	-0.06	102.2	100.6	89.9	96.8
Cc1c(C(=O)Nc2cccc(Cl)c2)oc2ccc(S(=O)(=O)N3CCC4(CC3)OCCO4)cc12	13.3*	0.54	80.9	28.2	44.9	48.6
C[C@]12CC[C@@H]3c4ccc(O)cc4CC[C@H]3[C@@H]1CCC2=O	81.3	.	92.9	75.5	77.7	77.8
COc1ccc(OC)c2sc(NC(=O)c3ccc(S(=O)(=O)N(C)C)cc3)nc12	20.9*	.	88.5	90.6	87.9	63.5
CCCc1nc(NCc2ccncc2)c2nnn(Cc3ccccc3F)c2n1	42.1	-0.2	89.8	3.2*	1.9*	89.4
CCOC(=O)c1c(C)[nH]c(C(=O)OCC(=O)Nc2cc(C)ccc2OC)c1C	15.8*	2.39	23.5*	12.5	2.2*	30.8
O=C(NCC(c1cccs1)N1CCOCC1)c1ccc(Cl)s1 (stereo not drawn)	17.6*	0.72	63.8	20.6	16.2	81.6
CC(=O)N1N=C(c2ccco2)CC1c1cccs1 (stereo not drawn)	.	-0.37	.	105.7	90.5	.
CC1(C)Cc2c(C#N)c(SCc3ccccc3)nc(N3CCOCC3)c2CO1	44.0	-2.39	77.0	72.6	86.8	80.3
O=c1c2c(nc3c(-c4cccc(Br)c4)c[nH]n13)CCCC2	20.4*	0.28	58.6	7.8	15.3	45.2
CO/N=C\C(=N\Nc1ccc(OC)cc1)C(=O)c1ccccc1	27.5*	-0.97	85.7	68.7	64.8	65.0
COCCCN(C(=O)Nc1ccccc1)C(C)c1ccncc1 (stereo not drawn)	99.8	.	104.8	105.4	93.0	92.8
Cc1cccc(NC(=O)Cn2c(C)c(C#N)c3ccccc32)c1C	99.5	0.69	91.0	85.3	83.5	92.8
O=C(O)c1cccc(NC(=O)c2ccc3c(c2)C(=O)N(CC2CCCO2)C3=O)c1 (stereo not drawn)	93.6	-0.21	94.3	103.4	90.6	93.6
O=S1(=O)C=C(Sc2nc3cc(Cl)ccc3o2)c2ccccc21	.	-0.97	.	1.6*	1.6*	.
O=c1c2ccccc2nc(/C=C/c2ccc([N+](=O)[O-])cc2)n1CCCO	.	.	.	55.6	55.5	.
CCc1ccc2c(CN(CC)Cc3nc4ccccc4c(=O)[nH]3)cc(=O)oc2c1	35.8*	0.18	90.1	64.2	65.5	82.9
CN(CC(=O)Nc1nc2ccccc2s1)S(=O)(=O)c1ccc(Cl)cc1	36.2*	-0.8	88.4	94.4	89.4	67.3
CCCC(=O)Nc1ccc2nc(SCC(=O)Nc3ccc(N4CCOCC4)c(Cl)c3)sc2c1	.	-3.48*	.	21.1	17.2	.
COc1ccccc1-c1cc(C(=O)Nc2cc(C)n(Cc3ccc(Cl)cc3)n2)no1	5.4*	-0.15	98.4	87.6	89.6	35.9
CCCSc1nc(SCC(=O)NCc2ccccc2)c2c3c(sc2n1)COC(C)(CC)C3 (stereo not drawn)	37.2*	1.47	86.7	97.2	96.2	67.0
O=C(NCC1CCCO1)NC1(C(F)(F)F)Oc2ccccc2O1 (stereo not drawn)	21.0*	0.89	77.7	67.5	70.0	71.4
CCCn1c(-c2cccnc2Cl)nc2cc(Cl)c(Cl)cc21	.	-3.68*	.	94.3	94.2	.

Bioassay records: PubChem, several laboratories
